Measurements as given in the EternaBench riboswitch data.

System: MS2 coat protein
Assay: apparent Kd, MS2 coat protein; higher = weaker binding; RNA-MaP array; FMN 200 µM where present
In short: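 Designs were transcribed by stalled E. coli RNA polymerase on Illumina sequencing-chip clusters. They were titrated with SNAP-549-labelled MS2 coat protein from 0.7 or 1.5 nM, doubling to 3 µM, without and then with constant ligand. Buffer: 100 mM Tris-HCl pH 7.5, 80 mM KCl, 4 mM MgCl2, BSA, DTT, yeast tRNA, Tween-20. Green signal was normalised to red-channel RNA signal and control-cluster median Fmax. Apparent Kd is the median of filtered per-cluster binding-curve fits.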

[1] = designed as: ON switch for flavin mononucleotide, no ligand
[2] = ligand present: flavin mononucleotide, designed as: ON switch for flavin mononucleotide
[3] = designed as: OFF switch for flavin mononucleotide, no ligand
[4] = ligand present: flavin mononucleotide, designed as: OFF switch for flavin mononucleotide

Sequence	apparent Kd [1] [nM]	apparent Kd [2] [nM]	apparent Kd [3] [nM]	apparent Kd [4] [nM]
GCCAUCGCAUGAGGAUAUGCUCCCGUUUCGGGAGCAGAAGGCAUGUAAUAAGACAUGAGGAUCACCCAUGUAGUUAAGAUGGCA	7.36	5.32	–	–
GGAAAUCAUGUAGGAUAUGCAUGGCGACGCUACGCAGAAGGACAUGAGGAUCACCCAUGUUAUAGCGUCCGAGAAAGGAUGCAA	–	–	34.5	53.4
CCGAUAAUGUAGGAUAUCGUAUCGGAGACGAUACGAGAAGGACAAACAUGAGGAUCACCCAUGUUCCUUAACGG	–	–	16.6	19.9
CUGGUUGUCGUAGGAUAUGUAGGAUAUUCCUACAUGAGGAUCACCCAUGUUCGCAUGGAAGAAGGACAGAAGGACGAUGACCAG	621	24.9	–	–
CGCUCAAUUCAGAAGGAUAGAAUCAGAAGGCGUAACAUGAGGAUCACCCAUGUAUAGAAGUGUAACGAGGAUAUGAAUUGAGCG	–	–	11.5	10.2
GGAUAGGACAGAGGAUAUACGUGCUAGAGAUACUAGCAAAAUUGCCUCACAUGAGGAUCACCCAUGUAGAAGGCUGUCCUAUCG	–	–	7.72	134
GGAUUACAUGAGGAUCACCCAUGUGAGGAUAUCGAUGUCCUCAGUCAAGUGCGGGACUCGAGAAGGCACUUGGA	–	–	64.2	32
AAGACACAUGAGGAUCACCCAUGUCAAGAGAGACGAGGAUAUCUGAAUUAAUUAAAUUAAGGAGAAGGCGUGAAAA	78.9	30.9	–	–
UUAAAUAGUGUGAGGAUAUGCUGGUCCUUGGAUCAGCAGAAGGCACAUGAGGAUCACCCAUGUAGUUAAUUUUA	–	–	39.9	253
ACAUGAGGAUCACCCAUGUAUUACAUGGUUAAGUUUAUAAACAGAAGGCGAUAAUACUUAUUGUUCGAGGAUAUGUAAUCAAUU	–	–	113	84.1
GGAUAGGACAGAGGAUAUACGUGAUAGAGAUACUAGCAAAAUUUCCUCACAUGAGGAUCACCCAUGUAGAAGGCUGUCCUAUCG	–	–	310	115
AAUGCGGCAGGAUAUACAUGAGGAUCACCCAUGUAGAUCAGAUAUAUGGUCGAACCAUGUAGAAGGGCCGCAAA	–	–	34.3	129
UUUUAAUAAGAGAAGGAGGACUUCAUGAGGAUCACCCAUGUGUUAGUACUUAGGAUAUUUAAUAACAUGAGGAUCACCCAUGUC	44.1	43	–	–
AACUAGUCAGGAUAUACGAACAUGUCAAAAAACAUAAAGGGACAUGAGGAUCACCCAUGUAGAAGGGACUAGCA	–	–	177	666
UGCACCAACGAGAAGGCACAGAUCCAGCUCUUGACAUGAGGAUCACCCAUGUGAGGAUAUCGUAGGUGCGCAUUGGGACAAUCU	–	–	11.9	103
GGAGCUCUCAUUAACAUGAGGAUCACCCAUGUCAAAAGACAUGAGGAUAUGGAUCCUAAUUGGAUCCAGAAGGCAUGGAGCUCC	1070	54.3	–	–
AAGAGACAUCAGAAGGGAGCCCGAACGCGCGGCUCAGGAUAUGAGAUCUUAUGUAGUACGACAUGAGGAUCACCCAUGUCCGCG	28.2	8.05	–	–
UGGUUGGGAGGAUAUCCAAUAUAUGACAUGAGGAUCACCCAUGUUUCCACUCGUACCUCCGGAGAAGGCCCUUCCU	–	–	22.8	21.6
CCUCAGUAAGGAUAUCAGCUUAGGAGGUUGGUAAUGAGAGCUGAGAAGGUACAUGAGGAUCACCCAUGUUAGUU	–	–	30.6	76.4
ACGCUUUGGGAGAAGGUACGUUAAUUUUUUUCCACAUGAGGAUCACCCAUGUAAGGAUAUCCCGGCGUUAAAUAGGCUACAGCA	–	–	7.2	8.14
ACUGCCCGAGAGAAGGGAACAUGAGGAUCACCCAUGUUACCUCACCUGGUGACGGAACUCCAAGUUCAGGAUAUCUCGAACGGU	–	–	5.23	6.51

Sequence	apparent Kd [1] [nM]	apparent Kd [2] [nM]	apparent Kd [3] [nM]	apparent Kd [4] [nM]
CGCUCAAUUACUUUGAAUAGAAUCAGAAGGCGUAACAUGAGGAUCACCCAUGUAUUGACGUGUAACGAGGAUAUGAAUUGAGCG	–	–	4.7	4.57
UCUGGUCGAGGAUAUACAUAACGUGCUUCGGCACGAGAUCUACAUGAGGAUCACCCAUGUAGAAGGCGACCAGA	–	–	16.7	46.7
CAGGUAGACUGAGGAUAUACACAAAACAGCUAGUCUAUCUAGCUGCUCACAUGAGGAUCACCCAUGUAGAAGGCAGUCUGCCUG	–	–	18.4	37.8
ACAUAGUUAGGAUAUGCUGCUCGUCACUUGCGUGAUGAGUAGCAGAAGGAACAUGAGGAUCACCCAUGUAAAGA	–	–	29.9	29.5
CCCUCAACAUGAGGAUCACCCAUGUAGGAUAUCGCUAUUGUAAUCAUGAAACAUGAUUACAAUAGCGAGAAGGACAUAUGUGGG	–	–	106	49.8
UUUAUUAGUUAGAAGGCUUGAUGAAUUACAAUGGACAUGAGGAUCACCCAUGUGUAUUCAUGUUAAGAGGAUAUAGUCAUAUAU	30.2	20.2	–	–
CGGGAGUCAGGAUAUACGAACAUGUCGCCAGAUGUCAAGGUACAUGAGGAUCACCCAUGUAGAAGGGAGGAGUU	–	–	91.9	56.6
AUAGCAACAUGAGGAUCACCCAUGUAGGAUAUCGCUAUUGUAAUCAUGAAACAUGAUUACAAUAGCGAGAAGGACAUAUGCUAC	–	–	9.33	11
GUAGCACAAACAAAUGUAACAUGAGGAUCACCCAUGUGUUAUGAGGAUAUGGAUGUGAAGUUAAUCCAGAAGGCAUUAUGCUAC	18.6	11.3	–	–
UUUUAACAUGAGGAUCACCCAUGUGAGGAUAUCGAAAUUUAUAUUAAUAUUAAUAUUUCGAGAAGGCACAUUUU	–	–	142	154
UGCUGUGUCAGAGGAUAUACACCUAUAAUCCAUUGCAAAUAGCGAUGGACAUGAGGAUCACCCAUGUAGAAGGCUGUCACAGCA	–	–	214	647
UUCAGCUCGACAGGAUAUACAUCACUGCUUCGGCAGUGUAUCUUAAUAACAUGAGGAUCACCCAUGUAGAAGGGUCGAGCUGAA	–	–	17.9	31.4
GCCGAAGGACCCUGACGGGUCGGCUAGGAUAUACAUGAGGAUCACCCAUGUGCGGUUAUUCACGAGUAGAAGGAGCCUCGGCAA	–	–	101	80.9
CGCACUAUACAUGAGGAUCACCCAUGUUAAUAUGAGAUAGUCAGAAGGCAUUGUAUGAGAAAUUAUGAGGAUAUGAAUAGUGCG	106	32.8	–	–
CAGAAGUCAGGAUAUGCAUGGCGGGACUUGCGUCGUGGCGUGCAGAAGGGACAUGAGGAUCACCCAUGUGGAGC	–	–	118	182
AGCAUGUAAGGAUAUGCAAGUGGUAUGGAUCGUACCAGAAAGCAGAAGGUACAUGAGGAUCACCCAUGUGCUCC	–	–	29.2	67.5
CGGGAGUCAGGAUAUACGAACAUGUCGCCAGAUGUCAUGGUACAUGAGGAUCACCCAUGUAGAAGGGAGGAGAU	–	–	139	103
UGCCGUAGAGGAUAUACAUUGAAUUUGAUUCAUGUAAAACUACAUGAGGAUCACCCAUGUAGAAGGCUAUGGCU	–	–	17.9	34.4
GCCACGGGAGGAUAUCGCGGAGGCUACAUGAGGAUCACCCAUGUCUGGUCUUCGUGCUCCCGAGAAGGCCCGUCAG	–	–	14	32.9
AAAAAACAAGGAUAUACGCACGAGGAUUGUCUUAAUUUUUGACAUGAGGAUCACCCAUGUAGAAGGUGUUAAAA	–	–	75.7	79.2
CGUCGGAGCAGAGGAUAUUACAUGAGGAUCACCCAUGUAUGAACCAAUAGCUGGAAACAGCAAUGUAAGAAGGCUGCUCCGACA	–	–	12.8	198
